Screening data from PubChem.
TPT1 inh: inhibitors of Candida albicans tRNA 2'-phosphotransferase TPT1; AID 1962; inhibition, % at 5 µM; recombinant caTPT1, FP RNA substrate dephosphorylation; hit rate 0.81% among 300,000;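 active means inhibition above the mean of all tested compounds plus 3 SD, set per screening campaign, cut at about 24% in these data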;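 further: plate controls were DMSO alone for no effect and ferristatin control at 100 nM for full effect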
Rpn11 block: blocks the human proteasome subunit Rpn11 | hit rate 0.59% among 360,000 | inhibition, % at 20 µM | human 26S proteasome, Ub4-pepOG fluorescence polarization; 20S core pre-blocked with epoxomicin;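 active means inhibition at 20 µM, scaled to each plate's controls, above about 33%, limit read from the data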
aDG glyco up: alpha-DG glycosylation activation; Pro5-aDG cells, alpha-DG glycosylation AlphaScreen (IIH6); 0% Pro5, 100% B10-LARGE cell signal; activation, % at 10 µM; hit rate 0.22% among 360,000; AID 624168;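 active means activation of at least 8% versus controls, or a plate z-score of at least 8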;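 further: Pro5 are CHO cells carrying HIG-tagged alpha-DG that lacks glycosylation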
XiGFP reactiv: X-chromosome reactivation activator. AID 743238. hit rate 0.055% among 360,000. XiGFP mouse fibroblasts, % GFP-positive cells imaging, 3 d; cells co-treated with 5-aza-dC sensitizer; scaled so ellipticine positive control = 100%. activation, % at 7.58 µM;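 active means mean normalized replicate activation at least 10% and every replicate at or above 10%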;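 further: 0% = median of on-plate neutral control wells and 100% = ellipticine 6 µM median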
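System: XiGFP fibroblasts, SV40-immortalized. Medium: DMEM plus 5-aza-dC sensitizer. Doses: single point. Timing: 3 d treatment, 15 min room-temperature fixation. Control set: ellipticine 6 µM.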
CSN inh: inhibitors of human CSN-mediated cullin deneddylation; hit rate 0.38% among 360,000; inhibition, % at 12.5 µM; Purified CSN, SCF-Nedd8-OG deneddylation, fluorescence polarization; Q92905; AID 651999;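 active means pattern-corrected inhibition above about 35%, with an unprinted fluorescence ratio check between 0.5 and 1.5, limit read from the data, passing the limit was not always enough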;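 further: 0% = enzyme with substrate and 100% = substrate without enzyme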
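Material: purified human Csn5 enzyme expressed in HEK293T cells / Medium: Tris buffer pH 7.5, NaCl, DTT, Tween-20, trehalose, ovalbumin / Compound dosing: 12.5 µM single point / Schedule: 90 min incubation of compound, enzyme and substrate at room temperature / Signal: fluorescence polarization of the substrate / Control set: no-enzyme wells high, enzyme-with-substrate wells low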
HNF4A DNA FP: change in binding of human HNF4 alpha to DNA | P41235 | HNF4a-FITC DNA binding, fluorescence polarization, 1 h | activity change, % at 10 µM | hit rate 0.3% among 360,000 | AID 1224865; in the data active means activity change above about 30%, passing the limit was not always enough
TPT1 inh confirm: confirmation of Candida albicans TPT1 inhibitors; shares compounds with TPT1 inh; recombinant caTPT1, fluorescence polarization, RNase T1 coupled; inhibition, % at 5 µM; hit rate 74% among 2,400;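 active means inhibition above the primary screen limit, the mean inhibition of all tested compounds plus 3 SD, cut at about 25% in these data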
RNase T1 inh: blocks Aspergillus oryzae RNase T1, a TPT1 counter-screen. shares compounds with TPT1 inh. RNase T1 cleavage, fluorescence polarization, 1536-well. inhibition, % at 5 µM. hit rate 83% among 2,400. AID 2153;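 active means inhibition above the solvent-only control well mean plus 3 SD, limit set per screening run, cut at about 23% in these data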;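 further: plate controls were DMSO wells with enzyme for no effect and wells without RNase T1 for full effect; inhibitors block cleavage so intact labeled substrate keeps polarization high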
Rpn11 confirm: confirmation of human proteasome Rpn11 inhibitors; shares compounds with Rpn11 block; purified human 26S proteasome, Ub4-pepOG fluorescence polarization; proteasome pretreated with epoxomicin; inhibition, % at 20 µM; hit rate 29% among 1,900; AID 602318
MMP-2 inh: blocks human MMP-2, flagging nonselective RPN11 hits | shares compounds with Rpn11 block | recombinant MMP-2, FRET peptide cleavage fluorescence | inhibition, % at 20 µM | hit rate 4% among 1,900 | AID 602330;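 further: human MMP-2 activated beforehand with APMA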
Thrombin FP: blocks bovine thrombin, flagging nonselective RPN11 hits. bovine thrombin cleavage of Ub4-pepOG, fluorescence polarization. hit rate 13% among 1,900. shares compounds with Rpn11 block. AID 602333. inhibition, % at 20 µM;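 active means mean inhibition at least 40% at 20 µM, or signal 3 deviations below plate average, so some actives read negative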;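 further: plate controls were thrombin with DMSO for no effect and buffer wells lacking thrombin for full effect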
Target sequence (P00735 whole entry, looked up): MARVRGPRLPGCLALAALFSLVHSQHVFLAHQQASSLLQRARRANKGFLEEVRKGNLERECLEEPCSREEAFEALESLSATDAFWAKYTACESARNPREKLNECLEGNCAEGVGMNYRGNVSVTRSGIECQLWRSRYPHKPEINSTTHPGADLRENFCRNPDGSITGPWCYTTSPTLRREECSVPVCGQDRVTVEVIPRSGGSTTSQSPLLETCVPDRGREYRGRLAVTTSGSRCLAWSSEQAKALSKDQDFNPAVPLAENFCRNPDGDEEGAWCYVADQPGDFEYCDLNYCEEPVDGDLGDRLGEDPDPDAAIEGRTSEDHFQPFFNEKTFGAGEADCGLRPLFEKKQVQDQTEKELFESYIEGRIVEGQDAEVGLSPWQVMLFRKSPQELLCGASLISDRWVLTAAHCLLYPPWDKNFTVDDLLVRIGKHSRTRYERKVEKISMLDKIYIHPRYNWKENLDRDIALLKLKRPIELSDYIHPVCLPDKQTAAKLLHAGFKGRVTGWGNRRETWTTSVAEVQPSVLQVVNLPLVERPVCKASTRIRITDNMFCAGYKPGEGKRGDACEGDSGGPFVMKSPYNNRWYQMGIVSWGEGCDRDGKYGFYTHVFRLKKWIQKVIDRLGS
Starred values were filed as active, the others as inactive; x = no result given; ! = not confirmed by another sample. A selection: hits, their analogues and other compounds. The true share with any hit is near 1.3%. Unless noted, no stated cut-off is given here; in the data, active means inhibition above about 40%; inactive means the rest.

SMILES | TPT1 inh | Rpn11 block | aDG glyco up | XiGFP reactiv | CSN inh | HNF4A DNA FP | TPT1 inh confirm | RNase T1 inh | Rpn11 confirm | MMP-2 inh | Thrombin FP
COc1ccc(N=Cc2c(O)n(CC3CCCO3)c(=O)[nH]c2=O)cc1 (stereo not given) | 1 | 37 | 2 | 0 | 0 | -2 | x | x | x | x | x
O=c1[nH]c(=O)n(-c2cccc3ccccc23)c(O)c1/C=N/N1CCCCC1c1cccnc1 (stereo not given) | 51* | 44* | 0 | 0 | 27 | 33* | 67* | 81* | 90* | 26 | 67*
CN(C(=O)CN1CC=C(c2ccccc2)CC1)c1c(N)n(Cc2ccccc2)c(=O)[nH]c1=O | 3 | 5 | 0 | 0 | -9 | 0 | x | x | x | x | x
C[C@H](CO)N1C[C@H](C)[C@@H](CN(C)C(=O)Oc2cccc3ccccc23)OCc2cnnn2CCCC1=O | x | x | x | 0 | x | x | x | x | x | x | x
O=c1[nH]c(=O)n(CC2CCCO2)c(O)c1/C=C1\C=Nc2ccccc21 (stereo not given) | 37*! | 48*! | 0 | 0 | 3 | 3 | 16 | 24* | 19 | -15 | 12
COC(=O)[C@@H]1[C@@H](CO)[C@@H]2Cn3c(ccc(C4=CCCCC4)c3=O)[C@H]1N2CC1CCCCC1 | x | x | x | 0 | x | x | x | x | x | x | x
CN1C(=O)/C(=C\c2ccc(Br)s2)C(=O)NC1=S | 25* | 55* | 0 | 0 | 11 | 1 | 15 | 27* | -2 | -1 | 6
CC=Cc1ccc2n(c1=O)C[C@H]1[C@H](CO)[C@@H](C(=O)OC)[C@@H]2N1CC1CCCCC1 (mixture of isomers) | x | x | x | 0 | x | x | x | x | x | x | x
C[C@@H]1CN([C@@H](C)CO)C(=O)c2c(c3ccccc3n2C)-c2ccccc2CO[C@@H]1CN(C)C(=O)Oc1ccccc1 | x | x | x | 0 | x | x | x | x | x | x | x
COc1ccc(CN2C(=O)NC(=O)/C(=C/c3ccoc3)C2=O)cc1 | 174* | 186* | 0 | 0 | 161 | 16 | 19 | 32* | 96* | 44* | 10
COc1ccc2nc(/N=C/c3c(O)n(-c4cccc(Cl)c4)c(=O)[nH]c3=O)sc2c1 | 55* | 48* | 0 | x | 23 | 1 | 14 | 17 | 2 | -22 | -13
O=c1[nH]c(CN2CC=C(c3ccccc3)CC2)nc2scc(-c3ccccc3)c12 | 54* | 50* | 0 | 0 | 6 | 21 | 32* | 45* | 58* | -20 | 16
COc1ccc(-n2c(O)c(/C=C3\C=Nc4ccc(Br)cc43)c(=O)[nH]c2=O)cc1 | 33* | 65* | 0 | 0 | 16 | 0 | 26* | 32* | -19 | -37 | -65
CC1=NCCc2c1[nH]c1ccccc21 | 25* | 62* | 0 | x | 18 | 37 | 17 | 22* | -4 | -29 | -6
COc1ccc(CN2C(=O)NC(=O)/C(=C/c3cc(OC)c(OC)c(OC)c3)C2=O)cc1 | 20 | 6 | 0 | 0 | 5 | -2 | x | x | x | x | x
Cc1cccc(S(=O)(=O)N2[C@@H]3Cn4c(ccc(-c5ccccc5)c4=O)[C@H]2[C@@H](C(=O)O)[C@@H]3CO)c1 | x | x | x | 0 | x | x | x | x | x | x | x
COc1ccc(-n2c(O)c(C=NCCCn3ccnc3)c(=O)[nH]c2=O)cc1 | -2 | -4 | 0 | x | 5 | -3 | x | x | x | x | x
